# Results from different studies.
# Lines come from different studies, so protocols differ.
# Target: Mitogen-activated protein kinase kinase kinase kinase 1 (MAP4K1, Homo sapiens, UniProt Q92918)
Compound,observed,action,method,tested at,quantity,value
CO[C@@H]1[C@H](N(C)C(=O)c2ccccc2)C[C@H]2O[C@]1(C)n1c3ccccc3c3c4c(c5c6ccccc6n2c5c31)C(=O)NC4,enzyme activity,inhibitor,,1 µM,inhibition,80%
C[C@H]1CC[C@H](n2c3cnccc3c3cnc(Nc4ccc5c(n4)CCN(C(=O)CO)C5)nc32)CC1,binding,,competition with immobilised ligand,1 µM,remaining binding,66%
C=CC(=O)N1CCC[C@@H](n2nc(-c3ccc(Oc4ccccc4)cc3)c3c(N)ncnc32)C1,enzyme activity,inhibitor,,1 µM,inhibition,10%
CN1CCN(C(=O)c2ccc(NC(=O)Nc3ccc(N(C)c4ccnc(Nc5ccc(CS(C)(=O)=O)cc5)n4)cc3)cc2)CC1,binding,,competition with immobilised ligand,1 µM,remaining binding,2.6%
CC(C)S(=O)(=O)c1ccc2nccc(Nc3ccc4sc(C5CCCC5)nc4c3)c2c1,enzyme activity,inhibitor,,1 µM,activity vs control,102%
CCCCC(=O)Nc1ccc(-c2ccc3ncn(CCC)c(=O)c3c2)cn1,binding,,competition with immobilised ligand,0.5 µM,remaining binding,100%
COc1ccc2oc(-c3ccc4nc(N)oc4c3)c/c(=N\c3ccccc3NC(=O)CCN)c2c1,binding,,,1 µM,remaining binding,109%
C#Cc1cc(-c2cc(Nc3nc(N[C@@H](C)c4ccc(F)cn4)ncc3Cl)n[nH]2)ccc1C=O,enzyme activity,inhibitor,,0.2 µM,inhibition,47.8%
